Experimental data from different studies.
Lines come from different studies, so protocols differ.
Observed: cell growth or viability

SMILES	cell line	test	setting	CC50
CCOP(=O)(OCC)[C@@H]1C[C@@H](n2cc(Cn3ccc(NC(C)=O)nc3=O)nn2)ON1C (racemic)	human T-lymphocyte		72 h	> 250 µM
Nc1nc(NS(=O)(=O)c2ccccc2)nc(-c2ccc(Cl)cc2)c1-c1nc2ccccc2s1	BGM			230 µg/mL
O=C(O)c1cc(-c2ccc(Br)cc2)nc2ccc(Cl)cc12	Huh-7	MTT	24 h	89.7 µM
O=C(CNc1nc(NS(=O)(=O)c2ccccc2)ncc1-c1nc2ccccc2s1)c1ccc(Br)cc1	BGM			220 µg/mL
CCOP(=O)(OCC)[C@@H]1C[C@@H](n2cc(-c3nccn3C)nn2)ON1C	human T-lymphocyte		72 h	> 250 µM
Nc1nc(NS(=O)(=O)c2ccccc2)ncc1-c1nc2ccccc2s1	BGM			220 µg/mL
O=C1OC[C@H]2OC(O)[C@H](O)[C@@H](O)[C@@H]2OC(=O)c2cc(O)c(O)c(O)c2-c2c(O)c(O)c3oc(=O)c4c(c(O)c(O)c5oc(=O)c2c3c54)-c2c1cc(O)c(O)c2O (mixture of isomers)	Huh-7	MTT		> 5000 µM
CCOP(=O)(OCC)[C@@H]1C[C@H](n2cc(-c3ccccn3)nn2)ON1C	human T-lymphocyte		72 h	> 250 µM
Cc1ccc(S(=O)(=O)Nc2nc(N)c(-c3nc4ccccc4s3)c(-c3ccc(Cl)cc3)n2)cc1	BGM			190 µg/mL
N=C(N)c1ccc(OCCCCCOc2ccc(C(=N)N)cc2)cc1	Huh-7	MTT	24 h	9.24 µM
CC(C)c1cc(Oc2c(Cl)cc(-n3nc(C#N)c(=O)[nH]c3=O)cc2Cl)n[nH]c1=O	LX-2	ATP luminescence	48 h, serum-free	> 50 µM
Cc1ccc2c(c1C)NC(=O)[C@]21NN=C(c2ccccc2)S1	Huh-7	MTT	24 h	28.6 µM
CCO[C@@H](Cc1ccc(OCCn2c(C)ccc2-c2ccc(SC)cc2)cc1)C(=O)O	LX-2	ATP luminescence	48 h, serum-free	> 50 µM
CC(C)Cn1c(=O)n(C)c(=O)c2c(-c3cncn3C)n(Cc3cccc4ccccc34)nc21	Huh-7	MTT	24 h	> 200 µM
COc1ccc(NC(=O)N2CCCCN3C[C@H](c4ccc(C#Cc5ccccc5)cc4)[C@@H]3C2)cc1	HEK-293T			25 µM
CCOP(=O)(OCC)[C@@H]1C[C@@H](n2cc(-c3cccc(F)c3)nn2)ON1C (racemic)	human T-lymphocyte		72 h	> 250 µM
O[C@@H](c1cc(C(F)(F)F)nc2c(C(F)(F)F)cccc12)[C@H]1CCCCN1	Huh-7	MTT	24 h	15.9 µM
CCOP(=O)(OCC)[C@@H]1C[C@@H](n2cc(C(=O)OC)nn2)ON1C (relative stereo)	human T-lymphocyte		72 h	> 250 µM
Cc1onc(-c2ccccc2)c1-c1ccc(S(N)(=O)=O)cc1	Huh-7	MTT	24 h	> 200 µM
CCOP(=O)(OCC)[C@@H]1C[C@H](n2cc(Cn3cc(C)c(=O)[nH]c3=O)nn2)ON1C (racemic)	human T-lymphocyte		72 h	> 250 µM
CN1CCC(NCc2cccc(-c3ccc(S(=O)(=O)NCc4ccccc4)cc3)c2)CC1	Huh-7	MTT	24 h	6.84 µM
COc1ccc(NC(=O)N2CCCCN3[C@H](CN(C)S(C)(=O)=O)[C@H](c4ccc(C#Cc5ccccc5)cc4)[C@@H]3C2)cc1	HEK-293T			> 40 µM
Cc1ccc(S(=O)(=O)Nc2nc(N)c(-c3nc4ccccc4s3)c(-c3ccc(F)cc3)n2)cc1	BGM			190 µg/mL
CCOP(=O)(OCC)[C@@H]1C[C@H](n2cc(-c3ccccc3)nn2)ON1C	human T-lymphocyte		72 h	> 250 µM
C[C@@H](c1cc(Cl)cc(Cl)c1)N(C)c1ncc2c(N)nc(N)nc2n1	Huh-7	MTT	24 h	57.6 µM
CCOP(=O)(OCC)[C@@H]1C[C@H](n2cc(Cn3cnc4c(N)ncnc43)nn2)ON1C (relative stereo)	human T-lymphocyte		72 h	> 250 µM
C=C1CN(S(=O)(=O)c2ccc(C)cc2)CCCN(CCc2ccccc2)CCCN(S(=O)(=O)c2ccc(C)cc2)C1	HEK-293T	resazurin	72 h	> 50 µM
